In ChEMBL document CHEMBL5724801, “EUbOPEN Chemogenomics Library - Multiplex” (2024):
“And” between values parts separate entries of the source, which are not always exact repeats. Equal values may be shown once.

Tested on: Fibroblast
Experiment: Multiplex assay against human fibroblast
Format: toxicity, cell-based
In short: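 With compound added, live cells were imaged on a CQ1 microscope at 37°C and 5% CO2; staining with Hoechst33342, BioTracker Green Microtubule Cytoskeleton Dye, MitoTracker Red and Annexin V Alexa Fluor 680 had been done at seeding. The CellPathfinder machine-learning gating scheme split cells into Hoechst high-intensity objects or normal cells, normal cells into healthy, pyknosed or fragmented nuclei, and pyknosed cells into mitotic or apoptotic. The tubulin, mitochondrial-mass and membrane-permeability phenotypes are per cents of healthy-nucleus cells.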

[1] = 12 h, 1 µM, compound concentration 1 uM
[2] = 12 h, 10 µM, compound concentration 10 uM
[3] = 24 h, 1 µM, compound concentration 1 uM
[4] = 24 h, 10 µM, compound concentration 10 uM
[5] = 48 h, 1 µM, compound concentration 1 uM
[6] = 48 h, 10 µM, compound concentration 10 uM

COc1c(C)cc(NC(=O)c2nn(Cc3ccc(F)cc3)c3c2CN(C(=O)c2ccc[nH]2)C[C@]3(C)C(N)=O)cc1C
Population Apoptotic (%) [1]: 42% and 46%
Population Fragmented Nuclei (%) [1]: 21% and 16%
Population Healthy Nuclei (%) [1]: 58% and 51%
Population Hoechst High Intensity Objects (%) [1]: 2% and 3%
Population Membrane Permeable-Phenotype (%) [1]: 1% and 6%
Population Mitochondria Different-Phenotype (%) [1]: 18% and 11%
Population Mitotic Cells (%) [1]: 57% and 53%
Population Normal (%) [1]: 97% and 96%
Population Pyknosed Nuclei (%) [1]: 20% and 31%
Population Tubulin-Different-Phenotype (%) [1]: 64% and 72%
Total Cell Count [1]: 95 and 86
Population Apoptotic (%) [2]: 47% and 52%
Population Fragmented Nuclei (%) [2]: 12% and 29%
Population Healthy Nuclei (%) [2]: 58% and 38%
Population Hoechst High Intensity Objects (%) [2]: 1% and 2%
Population Membrane Permeable-Phenotype (%) [2]: 0% and 6%
Population Mitochondria Different-Phenotype (%) [2]: 25% and 30%
Population Mitotic Cells (%) [2]: 52% and 47%
Population Normal (%) [2]: 98% and 97%
Population Pyknosed Nuclei (%) [2]: 29% and 32%
Population Tubulin-Different-Phenotype (%) [2]: 90%
Total Cell Count [2]: 166 and 115
Population Apoptotic (%) [3]: 66% and 48%
Population Fragmented Nuclei (%) [3]: 25% and 31%
Population Healthy Nuclei (%) [3]: 61% and 38%
Population Hoechst High Intensity Objects (%) [3]: 3% and 6%
Population Membrane Permeable-Phenotype (%) [3]: 1% and 8%
Population Mitochondria Different-Phenotype (%) [3]: 17%
Population Mitotic Cells (%) [3]: 33% and 51%
Population Normal (%) [3]: 96% and 93%
Population Pyknosed Nuclei (%) [3]: 12% and 30%
Population Tubulin-Different-Phenotype (%) [3]: 45% and 67%
Total Cell Count [3]: 96 and 95
Population Apoptotic (%) [4]: 65% and 43%
Population Fragmented Nuclei (%) [4]: 14% and 30%
Population Healthy Nuclei (%) [4]: 64% and 47%
Population Hoechst High Intensity Objects (%) [4]: 3% and 4%
Population Membrane Permeable-Phenotype (%) [4]: 0% and 8%
Population Mitochondria Different-Phenotype (%) [4]: 47% and 26%
Population Mitotic Cells (%) [4]: 34% and 56%
Population Normal (%) [4]: 96% and 95%
Population Pyknosed Nuclei (%) [4]: 20% and 21%
Population Tubulin-Different-Phenotype (%) [4]: 90% and 82%
Total Cell Count [4]: 159 and 110
Population Apoptotic (%) [5]: 87% and 70%
Population Fragmented Nuclei (%) [5]: 29% and 34%
Population Healthy Nuclei (%) [5]: 61% and 45%
Population Hoechst High Intensity Objects (%) [5]: 7% and 5%
Population Membrane Permeable-Phenotype (%) [5]: 0% and 10%
Population Mitochondria Different-Phenotype (%) [5]: 10%
Population Mitotic Cells (%) [5]: 12% and 29%
Population Normal (%) [5]: 92% and 94%
Population Pyknosed Nuclei (%) [5]: 8% and 19%
Population Tubulin-Different-Phenotype (%) [5]: 45% and 69%
Total Cell Count [5]: 99 and 91
Population Apoptotic (%) [6]: 60% and 77%
Population Fragmented Nuclei (%) [6]: 22% and 41%
Population Healthy Nuclei (%) [6]: 60% and 51%
Population Hoechst High Intensity Objects (%) [6]: 4% and 2%
Population Membrane Permeable-Phenotype (%) [6]: 0% and 3%
Population Mitotic Cells (%) [6]: 39% and 22%
Population Normal (%) [6]: 95% and 97%
Population Pyknosed Nuclei (%) [6]: 17% and 7%
Population Tubulin-Different-Phenotype (%) [6]: 92% and 75%
Total Cell Count [6]: 166 and 122

CN(C)CCCc1cc(C(=O)Nc2ccc(-c3ccncc3)cc2)ccc1O.Cl.Cl
Population Apoptotic (%) [1]: 31% and 44%
Population Fragmented Nuclei (%) [1]: 15% and 22%
Population Healthy Nuclei (%) [1]: 65% and 52%
Population Hoechst High Intensity Objects (%) [1]: 4% and 2%
Population Membrane Permeable-Phenotype (%) [1]: 0% and 4%
Population Mitochondria Different-Phenotype (%) [1]: 7% and 4%
Population Mitotic Cells (%) [1]: 68% and 55%
Population Normal (%) [1]: 95% and 97%
Population Pyknosed Nuclei (%) [1]: 18% and 24%
Population Tubulin-Different-Phenotype (%) [1]: 22% and 40%
Total Cell Count [1]: 122 and 120
Population Apoptotic (%) [2]: 68% and 48%
Population Fragmented Nuclei (%) [2]: 33% and 31%
Population Healthy Nuclei (%) [2]: 58% and 51%
Population Hoechst High Intensity Objects (%) [2]: 7% and 4%
Population Membrane Permeable-Phenotype (%) [2]: 0% and 4%
Population Mitochondria Different-Phenotype (%) [2]: 15% and 6%
Population Mitotic Cells (%) [2]: 31% and 51%
Population Normal (%) [2]: 92% and 95%
Population Pyknosed Nuclei (%) [2]: 7% and 17%
Population Tubulin-Different-Phenotype (%) [2]: 43% and 45%
Total Cell Count [2]: 305 and 236
Population Apoptotic (%) [3]: 30% and 37%
Population Fragmented Nuclei (%) [3]: 16% and 22%
Population Healthy Nuclei (%) [3]: 66% and 50%
Population Hoechst High Intensity Objects (%) [3]: 1% and 4%
Population Membrane Permeable-Phenotype (%) [3]: 2% and 1%
Population Mitochondria Different-Phenotype (%) [3]: 3% and 7%
Population Mitotic Cells (%) [3]: 70% and 62%
Population Normal (%) [3]: 98% and 95%
Population Pyknosed Nuclei (%) [3]: 17% and 27%
Population Tubulin-Different-Phenotype (%) [3]: 25% and 45%
Total Cell Count [3]: 119 and 111
Population Apoptotic (%) [4]: 47% and 42%
Population Fragmented Nuclei (%) [4]: 30% and 31%
Population Healthy Nuclei (%) [4]: 63% and 53%
Population Hoechst High Intensity Objects (%) [4]: 6% and 4%
Population Membrane Permeable-Phenotype (%) [4]: 0% and 5%
Population Mitochondria Different-Phenotype (%) [4]: 11% and 5%
Population Mitotic Cells (%) [4]: 52% and 57%
Population Normal (%) [4]: 93% and 95%
Population Pyknosed Nuclei (%) [4]: 5% and 14%
Population Tubulin-Different-Phenotype (%) [4]: 40% and 42%
Total Cell Count [4]: 339 and 242
Population Apoptotic (%) [5]: 62% and 50%
Population Fragmented Nuclei (%) [5]: 28% and 23%
Population Healthy Nuclei (%) [5]: 59% and 54%
Population Hoechst High Intensity Objects (%) [5]: 0% and 8%
Population Membrane Permeable-Phenotype (%) [5]: 0% and 1%
Population Mitochondria Different-Phenotype (%) [5]: 1% and 5%
Population Mitotic Cells (%) [5]: 37% and 50%
Population Normal (%) [5]: 99% and 91%
Population Pyknosed Nuclei (%) [5]: 12% and 21%
Population Tubulin-Different-Phenotype (%) [5]: 29% and 46%
Total Cell Count [5]: 126 and 111
Population Apoptotic (%) [6]: 56% and 51%
Population Fragmented Nuclei (%) [6]: 28% and 35%
Population Healthy Nuclei (%) [6]: 60% and 53%
Population Hoechst High Intensity Objects (%) [6]: 11% and 2%
Population Membrane Permeable-Phenotype (%) [6]: 0% and 3%
Population Mitochondria Different-Phenotype (%) [6]: 8% and 2%
Population Mitotic Cells (%) [6]: 43% and 48%
Population Normal (%) [6]: 88% and 97%
Population Pyknosed Nuclei (%) [6]: 11% and 10%
Population Tubulin-Different-Phenotype (%) [6]: 48% and 39%
Total Cell Count [6]: 321 and 261
